# Laboratory results taken from ChEMBL document CHEMBL3244143, “Synthesis and gastric antisecretory properties of an 8-aza-and a 10-oxa-8,12-secoprostaglandin” (1978).
# What was measured:
# Rattus norvegicus [1] = assay: Antisecretory activity in rat assessed as decrease in volume of gastric secretion at 1.5 mg/kg, sc immediately after surgery and again 2 hrs later measured after 4 hrs of pyloric ligation; type: functional, Stomach; parameters: scale not given: the % may be the effect or the level left; details: route subcutaneous
# Outline: (§1)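 Pylorus-ligated rats under ether anesthesia via midline incision; 1.5 mg/kg sc given immediately after surgery and again 2.0 h later (total 3 mg/kg), diluted in phosphate buffer pH 7.4, 1 mL/kg. Six rats per compound plus vehicle control group. Killed 4 h after ligation; gastric volume measured, contents centrifuged 5000 rpm 10 min, supernatant titrated with 0.1 N NaOH to pH 7.0 (mequiv); % change vs control.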
# Rattus norvegicus [2] = assay: Antisecretory activity in rat assessed as decrease in total acid at 1.5 mg/kg, sc immediately after surgery and again 2 hrs later measured after 4 hrs of pyloric ligation; type: functional; parameters: scale not given: the % may be the effect or the level left; details: route subcutaneous; outline: as §1
SMILES,Activity (Rattus norvegicus [1]),Activity (Rattus norvegicus [2])
CCCCCC(O)/C=C/CCOC(=O)CCCCCCCC(=O)OC (stereo not given),25%,34%
CCCCC[C@H](O)/C=C/[C@@H]1[C@@H](C/C=C\CCCC(=O)O)[C@@H](O)C[C@H]1O [DINOPROST],37%,42%
CCCCC[C@H](O)/C=C/[C@H]1[C@H](O)CC(=O)[C@@H]1CCCCCCC(=O)O [ALPROSTADIL],74%,96%
CCCCCC(O)/C=C/CCCC(=O)N(C)CCCCCCC(=O)O (stereo not given),25%,25%
CCCCCC(O)/C=C/CCCC(=O)N(C)CCCCCCC(=O)OC (stereo not given),21%,32%
